Results published in ChEMBL document CHEMBL1134317, “Synthesis, biological evaluation, and pharmacophore generation of uracil, 4(3H)-pyrimidinone, and uridine derivatives as potent and selective inhibitors of parainfluenza 1 (Sendai) virus” (J Med Chem, 2001).
pEC50: −log10 of the molar value.

What was measured:
MDCK = experiment: Inhibitory activity against Parainfluenza 1 (Sendai) virus (PIV) in MDCK cells; format: functional; conditions: Canis lupus familiaris, read-out: ED50 (the source's name)
Procedure, shortened: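 Confluent MDCK monolayers infected with Sendai virus (10 HAU/10⁵ cells) and allowed to adsorb for 1 h at 37 °C. Inoculum removed, cells washed three times with PBS, then given fresh medium with 2% FCS. Compounds added after adsorption at several dilutions and kept until the end. Supernatants harvested at different times after challenge and titrated as hemagglutinin units. ED₅₀ derived from these titres.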

[1] = Minimum toxic concentration required to cause a microscopically detectable alteration of normal cell morphology of MDCK cells; conditions: Sendai virus, read-out: MTC
[2] = system: NSO mouse myeloma cells (Mus musculus); experiment: Cytotoxicity required to inhibit cell proliferation by 50% (tritiated thymidine incorporation in proliferating NSO mouse myeloma cells)

Row | SMILES | pEC50 (MDCK) | MCC [1] [µM] | CC50 [2] [µM]
1 | CCCOc1nc(CC2(c3ccccc3)CCCO2)cc(=O)n1C (stereo unspecified) | 3.82 | 305 | 170
2 | CCCCOc1nc(CC2CCCO2)cc(=O)n1C (stereo unspecified) | 3.71 | 376 | 579
3 | Cn1c(CC23CCC[C@H]2O3)cc(=O)n(C)c1=O (stereo partly specified) |  | > 0.84 | 8.4
4 | CCCCOc1nc(CC2(C)CCCO2)cc(=O)n1C (stereo unspecified) | 3.73 | 373 | 1080
5 | CCCOc1nc(CC2(C)CCCO2)cc(=O)n1C (stereo unspecified) | 3.73 | > 376 | 860
6 | COc1nc(CC2CCCO2)cc(=O)n1C (stereo unspecified) | < 3.35 | 446 | 1220
7 | C[C@H]1O[C@@]1(C)Cc1cc(=O)n(C)c(=O)n1C |  | > 2 | 89
8 | C[C@@H]1O[C@@]1(C)Cc1cc(=O)n(C)c(=O)n1C |  | > 2 | 89
9 | Cn1c(CC2(C)CO2)cc(=O)n(C)c1=O (stereo unspecified) |  | 0.48 | 4
10 | Cn1c(CC2(C(C)(C)C)CO2)cc(=O)n(C)c1=O (stereo unspecified) |  | > 0.79 | 7.9
11 | Cn1c(CC2(c3ccccc3)CO2)cc(=O)n(C)c1=O (stereo unspecified) |  | 0.37 | 3.7
12 | Cn1c(C[C@]2(C)CCCO2)cc(=O)n(C)c1=O | 5.95 | > 223 | 1380
13 | Cn1c(C[C@]2(c3ccccc3)CCCO2)cc(=O)n(C)c1=O | 3.94 | > 333 | 547
14 | Cn1c(C[C@@H]2CCCO2)cc(=O)n(C)c1=O | 3.47 | 446 | 1220
15 | CCCOc1nc(CC23CCCC[C@H]2O3)cc(=O)n1C (stereo partly specified) |  | > 352 | > 352
16 | Cn1c([C@H]2O[C@@H]2c2ccccc2)cc(=O)n(C)c1=O | 3.71 | 380 | > 380
17 | Cn1c(OC2CCCCC2)nc(CC2(C)CCCO2)cc1=O (stereo unspecified) | 3.79 | 326 | 816
18 | Cn1c(CC23CCCC[C@@H]2O3)cc(=O)n(C)c1=O (stereo partly specified) | < 5.70 | > 2 | 40
19 | CCCCOc1nc(CC2(c3ccccc3)CCCO2)cc(=O)n1C (stereo unspecified) | 3.84 | 292 | 90
20 | CCCOc1nc(CC2CCCO2)cc(=O)n1C (stereo unspecified) | 3.52 | 397 | 1020
21 | COc1nc(CC2(c3ccccc3)CCCO2)cc(=O)n1C (stereo unspecified) | 3.78 | 383 | 130
22 | CCCOc1nc(CC2(C)CCCO2)cc(OC)n1 (stereo unspecified) | 3.57 | > 305 | 375
23 | COc1nc(CC2(c3ccccc3)CO2)cc(=O)n1C (stereo unspecified) | 6.43 | 735 | > 360
24 | COc1nc(CC2(C)CCCO2)cc(=O)n1C (stereo unspecified) | 3.05 | 893 | 1620
25 | Cn1c(C2OC2(C)c2ccccc2)cc(=O)n(C)c1=O (stereo unspecified) |  | > 0.81 | 7.3
26 | CCCOc1nc(CC2(c3ccccc3)CO2)cc(=O)n1C (stereo unspecified) |  | 330 | > 330
27 | Cn1c(OC2CCCCC2)nc(CC2(c3ccccc3)CO2)cc1=O (stereo unspecified) |  | 294 | > 294
28 | CC1O[C@]1(C)Cc1cc(=O)n(C)c(OC2CCCCC2)n1 (mixture of isomers) |  | 342 | > 342
29 | Cn1c([C@H]2O[C@H]2c2ccccc2)cc(=O)n(C)c1=O (racemic) | 6.42 | > 0.8 | 7.7
